According to publication PMC4288442 (Biochemical and biophysical research communications, 2013):
Non-standard residues stand in square brackets, D forms with d. Residues, ends and D or L forms follow the SMILES beside them. Nle = CCCC[C@H](N)C(=O)O

Molecular target: wild type (NL4-3) HIV-1 protease (Human immunodeficiency virus type 1 group M subtype B, UniProt P12497)
Test: FRET-based enzyme inhibition assay, wild type
Format: biochemical
Summary of the method: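 Commercial wild-type NL4-3 HIV-1 protease, supplied at 0.3 mg/ml, assayed by FRET with a fluorogenic HIV-1 substrate. Peptide test compounds carry a reduced (-CH2-NH-) bond in place of the labile peptide bond so the protease cannot cleave them. IC50 is the average of three independent experiments, with SD.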

| SMILES | IC50 |
| --- | --- |
| CC(C)C[C@H](NC(=O)[C@@H](NC(=O)[C@@H](N)CCCNC(=N)N)C(C)C)C(=O)O [Compound 7b, Arg-Val-Leu] (H-Arg-Val-Leu-OH) | > 1000 nM |
| CCCC[C@H](NC(=O)[C@H](C)NC(=O)[C@H](CCC(=O)O)NC(=O)[C@@H](N)Cc1ccccc1)C(=O)O [Compound 7a, Phe-Glu-Ala-Nle] (H-FEA[Nle]-OH) | > 1000 nM |
